Measurements taken from ChEMBL document CHEMBL1932938, “From COX-2 inhibitor nimesulide to potent anti-cancer agent: synthesis, in vitro, in vivo and pharmacokinetic evaluation” (Eur J Med Chem, 2012).

Tests used:
SK-BR-3 [1] = assay: Cell cycle arrest in human SK-BR-3 cells assessed as accumulation at S phase at 0.25 uM after 12 hrs using propidium iodide staining by FACS analysis; format: functional
SK-BR-3 [2] = assay: Cell cycle arrest in human SK-BR-3 cells assessed as accumulation at G2/M phase at 0.25 uM after 12 hrs using propidium iodide staining by FACS analysis; format: functional
How it was run: (§1)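 SKBR-3 cells in RPMI1640 with 10% heat-inactivated FBS at 37 °C and 5% CO₂ were treated for the stated times. Cells were fixed overnight in 70% EtOH at −20 °C, then stained with propidium iodide buffer (38 mM sodium citrate pH 7.5, 69 µM PI, 120 µg/mL RNase A) for 15 min at room temperature in the dark. Up to 1×10⁴ gated cells were analyzed by flow cytometry, giving percent distribution per phase.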

SK-BR-3 [3] = assay: Cell cycle arrest in human SK-BR-3 cells assessed as accumulation at G1 phase at 0.50 uM after 12 hrs using propidium iodide staining by FACS analysis; format: functional; how it was run: as §1
SK-BR-3 [4] = assay: Cell cycle arrest in human SK-BR-3 cells assessed as accumulation at G1 phase at 0.10 uM after 18 hrs using propidium iodide staining by FACS analysis; format: functional; how it was run: as §1
SK-BR-3 [5] = assay: Cell cycle arrest in human SK-BR-3 cells assessed as accumulation at S phase at 0.10 uM after 18 hrs using propidium iodide staining by FACS analysis; format: functional; how it was run: as §1
SK-BR-3 [6] = assay: Cell cycle arrest in human SK-BR-3 cells assessed as accumulation at G2/M phase at 0.10 uM after 18 hrs using propidium iodide staining by FACS analysis; format: functional; how it was run: as §1
SK-BR-3 [7] = assay: Cell cycle arrest in human SK-BR-3 cells assessed as accumulation at G1 phase at 0.25 uM after 18 hrs using propidium iodide staining by FACS analysis; format: functional; how it was run: as §1
SK-BR-3 [8] = assay: Cell cycle arrest in human SK-BR-3 cells assessed as accumulation at S phase at 0.50 uM after 18 hrs using propidium iodide staining by FACS analysis; format: functional
SK-BR-3 [9] = assay: Cell cycle arrest in human SK-BR-3 cells assessed as accumulation at G2/M phase at 0.10 uM after 24 hrs using propidium iodide staining by FACS analysis; format: functional; how it was run: as §1
SK-BR-3 [10] = assay: Cell cycle arrest in human SK-BR-3 cells assessed as accumulation at G2/M phase at 0.25 uM after 24 hrs using propidium iodide staining by FACS analysis; format: functional; how it was run: as §1
SK-BR-3 [11] = assay: Cell cycle arrest in human SK-BR-3 cells assessed as accumulation at Sub-G1 phase at 0.50 uM after 24 hrs using propidium iodide staining by FACS analysis; format: functional
SK-BR-3 [12] = assay: Cell cycle arrest in human SK-BR-3 cells assessed as accumulation at G2/M phase at 5 uM after 24 hrs using propidium iodide staining by FACS analysis; format: functional; how it was run: as §1
CCRF-CEM = assay: Growth inhibition of human CCRF-CEM cells after 48 hrs by SRB assay; format: functional
HL-60(TB) = assay: Growth inhibition of human HL-60(TB) cells after 48 hrs by SRB assay; format: functional
How it was run: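 Tested in the 60-cell-line panel of the NCI Developmental Therapeutics Program with 48 h drug exposure. The read-out is cellular protein.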

K562 = assay: Growth inhibition of human K562 cells after 48 hrs by SRB assay; format: functional
RPMI-8226 = assay: Growth inhibition of human RPMI8226 cells after 48 hrs by SRB assay; format: functional
NCI-H460 = assay: Growth inhibition of human NCI-H460 cells after 48 hrs by SRB assay; format: functional
SF-539 = assay: Growth inhibition of human SF539 cells after 48 hrs by SRB assay; format: functional
U-251 = assay: Growth inhibition of human U251 cells after 48 hrs by SRB assay; format: functional
MDA-MB-435 = assay: Growth inhibition of human MDA-MB-435 cells after 48 hrs by SRB assay; format: functional
SK-MEL-28 = assay: Growth inhibition of human SK-MEL-28 cells after 48 hrs by SRB assay; format: functional
786-0 = assay: Growth inhibition of human 786-0 cells after 48 hrs by SRB assay; format: functional
A498 = assay: Growth inhibition of human A498 cells after 48 hrs by SRB assay; format: functional
T47D = assay: Growth inhibition of human T47D cells after 48 hrs by SRB assay; format: functional
[13] = AUC (0 to t) in Sprague-Dawley rat at 20 mg/kg, ip; format: ADME, organism-based; design: dose 20 mg/kg, route intraperitoneal; conditions: plasma
How it was run: (§2)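 Male Sprague–Dawley rats (300–350 g), n=3, fasted overnight with water available, given a single 20 mg/kg i.p. dose in PBS with 0.1% Tween80 and 20% DMSO. Blood drawn into heparinized tubes at 0, 0.25, 0.5, 1, 2, 4, 8 and 24 h. Plasma measured by LC-MS/MS against an internal standard. Parameters from non-compartmental analysis.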

[14] = Apparent oral clearance in Sprague-Dawley rat at 20 mg/kg, ip; format: ADME, organism-based; design: dose 20 mg/kg; conditions: in vivo; how it was run: as §2
SK-BR-3 [15] = assay: Cell cycle arrest in human SK-BR-3 cells assessed as accumulation at Sub-G1 phase at 5 uM after 3 hrs using propidium iodide staining by FACS analysis; format: functional
SK-BR-3 [16] = assay: Cell cycle arrest in human SK-BR-3 cells assessed as accumulation at G1 phase at 0.50 uM after 3 hrs using propidium iodide staining by FACS analysis; format: functional; how it was run: as §1
SK-BR-3 [17] = assay: Cell cycle arrest in human SK-BR-3 cells assessed as accumulation at Sub-G1 phase at 0.50 uM after 3 hrs using propidium iodide staining by FACS analysis; format: functional
SK-BR-3 [18] = assay: Cell cycle arrest in human SK-BR-3 cells assessed as accumulation at G1 phase at 0.50 uM after 6 hrs using propidium iodide staining by FACS analysis; format: functional; how it was run: as §1
SK-BR-3 [19] = assay: Cell cycle arrest in human SK-BR-3 cells assessed as accumulation at Sub-G1 phase at 5 uM after 6 hrs using propidium iodide staining by FACS analysis; format: functional
SK-BR-3 [20] = assay: Cell cycle arrest in human SK-BR-3 cells assessed as accumulation at G2/M phase at 5 uM after 6 hrs using propidium iodide staining by FACS analysis; format: functional; how it was run: as §1
[21] = read-out: LC50 (the source's name)

## Cc1ccc(C)c(COc2cc(NC(=O)c3ccc4c(c3)OCO4)ccc2N(C)S(C)(=O)=O)c1
SK-BR-3 [1]
  Activity: 6.14%
SK-BR-3 [2]
  Activity: 13.35%
SK-BR-3 [3]
  Activity: 63.15%
SK-BR-3 [4]
  Activity: 75.43%
SK-BR-3 [5]
  Activity: 8.71%
SK-BR-3 [6]
  Activity: 9.71%
SK-BR-3 [7]
  Activity: 73.42%
SK-BR-3 [8]
  Activity: 7.28%
SK-BR-3 [9]
  Activity: 11.23%
SK-BR-3 [10]
  Activity: 22.53%
SK-BR-3 [11]
  Activity: 27.94%
SK-BR-3 [12]
  Activity: 28.29%
CCRF-CEM
  GI50: 48.5 nM
  TGI: > 100000 nM
  growth inhibition (GI): Dose-dependent effect
CCRF-CEM; [21]
  CC50: > 100000 nM
HL-60(TB)
  growth inhibition (GI): Dose-dependent effect
HL-60(TB); HL-60, 48 h
  GI50: 26.9 nM
  TGI: 96.7 nM
HL-60(TB); HL-60, 48 h, read-out: LC50 (the source's name)
  CC50: > 100000 nM
K562
  growth inhibition (GI): Dose-dependent effect
K562; K562, 48 h
  GI50: 40.3 nM
  TGI: > 100000 nM
K562; K562, 48 h, read-out: LC50 (the source's name)
  CC50: > 100000 nM
RPMI-8226
  growth inhibition (GI): Dose-dependent effect
RPMI-8226; RPMI-8226, 48 h
  GI50: 290 nM
RPMI-8226; RPMI-8226, 48 h, read-out: LC50 (the source's name)
  CC50: > 100000 nM
NCI-H460
  growth inhibition (GI): Dose-dependent effect
NCI-H460; NCI-H460, 48 h
  GI50: 184 nM
  TGI: 744 nM
NCI-H460; NCI-H460, 48 h, read-out: LC50 (the source's name)
  CC50: > 100000 nM
SF-539
  growth inhibition (GI): Dose-dependent effect
SF-539; SF-539, 48 h
  GI50: 125 nM
SF-539; SF-539, 48 h, read-out: LC50 (the source's name)
  CC50: > 100000 nM
U-251
  growth inhibition (GI): Dose-dependent effect
U-251; U-251, 48 h
  GI50: 266 nM
  TGI: 21900 nM
U-251; U-251, 48 h, read-out: LC50 (the source's name)
  CC50: > 100000 nM
MDA-MB-435
  growth inhibition (GI): Dose-dependent effect
MDA-MB-435; MDA-MB-435, 48 h
  GI50: 28.5 nM
  TGI: 91.4 nM
MDA-MB-435; MDA-MB-435, 48 h, read-out: LC50 (the source's name)
  CC50: > 100000 nM
SK-MEL-28
  growth inhibition (GI): Dose-dependent effect
SK-MEL-28; SK-MEL-28, 48 h
  GI50: 692 nM
  TGI: > 100000 nM
SK-MEL-28; SK-MEL-28, 48 h, read-out: LC50 (the source's name)
  CC50: > 100000 nM
786-0
  growth inhibition (GI): Dose-dependent effect
786-0; 786-0, 48 h
  GI50: 191 nM
  TGI: 1110 nM
786-0; 786-0, 48 h, read-out: LC50 (the source's name)
  CC50: > 100000 nM
A498
  growth inhibition (GI): Dose-dependent effect
A498; A498, 48 h
  TGI: 853 nM
A498; A498, 48 h, read-out: LC50 (the source's name)
  CC50: > 100000 nM
T47D
  GI50: 682 nM
  TGI: > 100000 nM
  growth inhibition (GI): Dose-dependent effect
T47D; [21]
  CC50: > 100000 nM
[13]
  AUC(0-t): 16300 ng·h/mL
[14]
  CL/F: 8 mL/min
SK-BR-3 [15]
  Activity: 2.81%
SK-BR-3 [16]
  Activity: 67.14%
SK-BR-3 [17]
  Activity: 3.43%
SK-BR-3 [18]
  Activity: 67.1%
SK-BR-3 [19]
  Activity: 3.42%
SK-BR-3 [20]
  Activity: 17.19%
